Data on five molecules can be found in ChEMBL document CHEMBL1131099, “Biologically active oligodeoxyribonucleotides. 5. 5'-End-substituted d(TGGGAG) possesses anti-human immunodeficiency virus type 1 activity by forming a G-quadruplex structure” (J Med Chem, 1998).

Experiment [1] relates to MT4. Briefly: In vitro inhibitory activity for cytopathicities induced by HIV-1III B against MT-4 cells. The conditions noted are these: Homo sapiens. The experiment is classed as functional, cell-based. The gist of the method: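 Exponentially growing MT-4 cells were pelleted (140g, 5 min), infected in a small volume of RPMI-1640 with 100 TCID50 HIV-1 IIIB for 1 h, washed, and plated at 2.5 × 10⁴ cells/well with serial oligonucleotide dilutions. Viability was read by MTT at day 6. IC50 was taken from dose-response curves, as the mean of duplicate or quadruplicate ± SD.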

The test system of experiment [2] is MT4. Briefly: Cytotoxicity was measured against MT-4 cells using MTT assay. The experiment is classed as functional. The conditions noted are these: Homo sapiens.

Some results are limits rather than exact numbers.

`Cc1cn([C@H]2C[C@H](OP(=O)(O)OC[C@H]3O[C@@H](n4cnc5c(=O)[nH]c(N)nc54)C[C@@H]3OP(=O)(O)OC[C@H]3O[C@@H](n4cnc5c(=O)[nH]c(N)nc54)C[C@@H]3OP(=O)(O)OC[C@H]3O[C@@H](n4cnc5c(=O)[nH]c(N)nc54)C[C@@H]3OP(=O)(O)OC[C@H]3O[C@@H](n4cnc5c(N)ncnc54)C[C@@H]3OP(=O)(O)OC[C@H]3O[C@@H](n4cnc5c(=O)[nH]c(N)nc54)C[C@@H]3O)[C@@H](COC(c3ccccc3)(c3ccccc3)c3ccccc3)O2)c(=O)[nH]c1=O` registered an IC50 in experiment [1] of 0.8 µM. The CC50 in experiment [2] came to 23 µM.

On to `Cc1cn([C@H]2C[C@H](OP(=O)(O)OC[C@H]3O[C@@H](n4cnc5c(=O)[nH]c(N)nc54)C[C@@H]3OP(=O)(O)OC[C@H]3O[C@@H](n4cnc5c(=O)[nH]c(N)nc54)C[C@@H]3OP(=O)(O)OC[C@H]3O[C@@H](n4cnc5c(=O)[nH]c(N)nc54)C[C@@H]3OP(=O)(O)OC[C@H]3O[C@@H](n4cnc5c(N)ncnc54)C[C@@H]3OP(=O)(O)OC[C@H]3O[C@@H](n4cnc5c(=O)[nH]c(N)nc54)C[C@@H]3O)[C@@H](COCc3ccc(OCc4ccccc4)c(OCc4ccccc4)c3)O2)c(=O)[nH]c1=O`, for which the IC50 in experiment [1] amounted to 0.37 µM. Further, in experiment [2], the CC50 was over 40 µM.

Regarding `Cc1cn([C@H]2C[C@H](OP(=O)(O)OC[C@H]3O[C@@H](n4cnc5c(=O)[nH]c(N)nc54)C[C@@H]3OP(=O)(O)OC[C@H]3O[C@@H](n4cnc5c(=O)[nH]c(N)nc54)C[C@@H]3OP(=O)(O)OC[C@H]3O[C@@H](n4cnc5c(=O)[nH]c(N)nc54)C[C@@H]3OP(=O)(O)OC[C@H]3O[C@@H](n4cnc5c(N)ncnc54)C[C@@H]3OP(=O)(O)OC[C@H]3O[C@@H](n4cnc5c(=O)[nH]c(N)nc54)C[C@@H]3O)[C@@H](COCc3ccc4ccc5cccc6ccc3c4c56)O2)c(=O)[nH]c1=O`, half-maximal inhibition in experiment [1] (IC50) required 1.8 µM. The molecule further gave a CC50 in experiment [2] of over 40 µM.

`Cc1cn([C@H]2C[C@H](OP(=O)(O)OC[C@H]3O[C@@H](n4cnc5c(O)nc(N)nc54)C[C@@H]3OP(=O)(O)OC[C@H]3O[C@@H](n4cnc5c(O)nc(N)nc54)C[C@@H]3OP(=O)(O)OC[C@H]3O[C@@H](n4cnc5c(O)nc(N)nc54)C[C@@H]3O)[C@@H](COCc3ccc(OCc4ccccc4)c(OCc4ccccc4)c3)O2)c(=O)[nH]c1=O` gave an IC50 in experiment [1] of 4.6 µM. In experiment [2], the CC50 is over 40 µM.

`Cc1cn([C@H]2C[C@H](OP(=O)(O)OC[C@H]3O[C@@H](n4cnc5c(=O)[nH]c(N)nc54)C[C@@H]3OP(=O)(O)OC[C@H]3O[C@@H](n4cnc5c(=O)[nH]c(N)nc54)C[C@@H]3OP(=O)(O)OC[C@H]3O[C@@H](n4cnc5c(=O)[nH]c(N)nc54)C[C@@H]3OP(=O)(O)OC[C@H]3O[C@@H](n4cnc5c(=O)[nH]c(N)nc54)C[C@@H]3OP(=O)(O)OC[C@H]3O[C@@H](n4cnc5c(=O)[nH]c(N)nc54)C[C@@H]3O)[C@@H](COCc3ccc(OCc4ccccc4)c(OCc4ccccc4)c3)O2)c(=O)[nH]c1=O` had an IC50 in experiment [1] of 0.26 µM. Also, in experiment [2], the CC50 is over 40 µM.
